The target of one assay is Dopamine receptor (Bos taurus, UniProt Q95136+P20288). The assay is described as follows: Agonistic activity against calf striatal Dopamine receptor using [3H]- ADTN radioligand. The format is functional. An outline of the steps:
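Calf striatal membranes incubated with the dopamine agonist radioligand (±)-[3H]ADTN at 0.5 nM for 60 min at 25 °C.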

In the next assay the target is D(2) dopamine receptor (Rattus norvegicus, UniProt P61169). Kind of assay: Binding affinity at rat striatal Dopamine receptor D2 using [3H]- piperone radioligand.
Sequence of D(2) dopamine receptor (P61169 whole entry): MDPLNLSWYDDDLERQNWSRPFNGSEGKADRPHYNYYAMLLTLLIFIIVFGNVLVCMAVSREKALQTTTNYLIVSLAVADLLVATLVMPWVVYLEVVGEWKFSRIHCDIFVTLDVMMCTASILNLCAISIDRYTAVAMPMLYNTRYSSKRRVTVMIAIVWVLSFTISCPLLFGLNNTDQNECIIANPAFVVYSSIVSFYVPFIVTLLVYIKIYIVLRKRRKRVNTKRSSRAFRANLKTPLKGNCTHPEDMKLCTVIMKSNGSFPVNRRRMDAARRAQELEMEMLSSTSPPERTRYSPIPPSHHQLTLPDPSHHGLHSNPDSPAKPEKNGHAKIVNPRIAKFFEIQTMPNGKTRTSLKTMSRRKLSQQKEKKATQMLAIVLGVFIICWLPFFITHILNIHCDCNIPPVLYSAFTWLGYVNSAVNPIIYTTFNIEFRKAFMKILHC
In another assay the target is D(1A) dopamine receptor (Rattus norvegicus, UniProt P18901). Kind of assay: Binding affinity at rat striatal Dopamine receptor D1 using [3H]- SCH-23390 radioligand.
Sequence of D(1A) dopamine receptor (P18901 whole entry): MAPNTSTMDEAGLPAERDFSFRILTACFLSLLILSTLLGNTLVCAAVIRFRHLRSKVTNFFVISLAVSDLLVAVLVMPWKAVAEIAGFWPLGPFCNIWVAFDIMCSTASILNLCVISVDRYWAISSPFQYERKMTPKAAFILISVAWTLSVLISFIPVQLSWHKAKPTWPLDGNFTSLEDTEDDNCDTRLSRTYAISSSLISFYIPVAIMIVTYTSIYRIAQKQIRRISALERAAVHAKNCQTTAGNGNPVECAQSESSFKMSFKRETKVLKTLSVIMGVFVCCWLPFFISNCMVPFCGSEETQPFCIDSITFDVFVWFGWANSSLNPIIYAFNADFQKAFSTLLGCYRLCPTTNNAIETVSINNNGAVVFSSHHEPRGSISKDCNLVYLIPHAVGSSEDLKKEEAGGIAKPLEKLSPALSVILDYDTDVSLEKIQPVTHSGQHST
For assay [1], the target named is Dopamine receptors; D1 & D2 (Rattus norvegicus) (UniProt P18901+P61169). Kind of assay: Ratio of binding affinity of D2 to binding affinity of D1. The format is protein assay.

Each structure is given as a SMILES string. pKi: −log10 of the molar value. A value given as a limit tells only on which side of the number the result lay.

As usually defined, the Ki is the dissociation constant of the complex between target and ligand, obtained from inhibition or displacement. A low value points to higher affinity. The pKi is the negative decadic logarithm of the Ki, by convention in mol/L.

`COc1cc2c3c(c1)-c1c(ccc(O)c1O)C[C@H]3N(C)CC2` displayed a Ki at Dopamine receptor of 16.4 nM. The pKi on D(2) dopamine receptor was 8.95; on D(1A) dopamine receptor, above 5.00. Besides, in assay [1], the Potency ratio was above 9000.
For `CN1CCc2cc(Cl)cc3c2[C@H]1Cc1ccc(O)c(O)c1-3`, the pKi at D(2) dopamine receptor was 7.65; on D(1A) dopamine receptor it was 7.13. Besides, the Potency ratio in assay [1] came out at 3.3.
With `CCCN1CCc2cc(O)cc3c2[C@H]1Cc1ccc(O)c(O)c1-3`, the Ki at Dopamine receptor stood at 1.15 nM. Besides, the negative logarithm of the Ki (pKi) at D(2) dopamine receptor is 10.28; at D(1A) dopamine receptor, 6.04. The Potency ratio in assay [1] is 17300.
On Dopamine receptor, `COc1cc2c3c(c1)-c1c(ccc(O)c1O)C[C@@H]3N(C)CC2` yielded a Ki of 162 nM. For the same molecule, the pKi on D(2) dopamine receptor is 7.46; at D(1A) dopamine receptor, above 5.00. Further, in assay [1], the Potency ratio was above 300.
In the case of `CCCN1CCc2cc(OC)cc3c2[C@H]1Cc1ccc(O)c(O)c1-3`, on Dopamine receptor, the Ki was determined as 3.84 nM. The values for the pKi at D(2) dopamine receptor and at D(1A) dopamine receptor were 9.77 and 5.75, respectively. The Potency ratio in assay [1] was 10500.
For the molecule `CN1CCc2cc(Br)cc3c2[C@H]1Cc1ccc(O)c(O)c1-3`, the pKi is 7.75 at D(2) dopamine receptor and 6.97 on D(1A) dopamine receptor. Also, the Potency ratio in assay [1] was 6.

The values above are taken from ChEMBL document CHEMBL1124805 (J Med Chem, 1990).
